TRPC4 inh – inhibitors of mouse TRPC4 channel. Q9QUQ5. B-score at 10 µM. AID 2247. HEK293 TRPC4beta/mu-opioid, DAMGO-evoked Fluo4 calcium flux; hits give low values. 0.39% of 300,000 active;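 active = B-score over 3 SD under the library average, no early fluorescence shift, positive overall ratio signal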
Target sequence (Q9QUQ5 whole entry, looked up): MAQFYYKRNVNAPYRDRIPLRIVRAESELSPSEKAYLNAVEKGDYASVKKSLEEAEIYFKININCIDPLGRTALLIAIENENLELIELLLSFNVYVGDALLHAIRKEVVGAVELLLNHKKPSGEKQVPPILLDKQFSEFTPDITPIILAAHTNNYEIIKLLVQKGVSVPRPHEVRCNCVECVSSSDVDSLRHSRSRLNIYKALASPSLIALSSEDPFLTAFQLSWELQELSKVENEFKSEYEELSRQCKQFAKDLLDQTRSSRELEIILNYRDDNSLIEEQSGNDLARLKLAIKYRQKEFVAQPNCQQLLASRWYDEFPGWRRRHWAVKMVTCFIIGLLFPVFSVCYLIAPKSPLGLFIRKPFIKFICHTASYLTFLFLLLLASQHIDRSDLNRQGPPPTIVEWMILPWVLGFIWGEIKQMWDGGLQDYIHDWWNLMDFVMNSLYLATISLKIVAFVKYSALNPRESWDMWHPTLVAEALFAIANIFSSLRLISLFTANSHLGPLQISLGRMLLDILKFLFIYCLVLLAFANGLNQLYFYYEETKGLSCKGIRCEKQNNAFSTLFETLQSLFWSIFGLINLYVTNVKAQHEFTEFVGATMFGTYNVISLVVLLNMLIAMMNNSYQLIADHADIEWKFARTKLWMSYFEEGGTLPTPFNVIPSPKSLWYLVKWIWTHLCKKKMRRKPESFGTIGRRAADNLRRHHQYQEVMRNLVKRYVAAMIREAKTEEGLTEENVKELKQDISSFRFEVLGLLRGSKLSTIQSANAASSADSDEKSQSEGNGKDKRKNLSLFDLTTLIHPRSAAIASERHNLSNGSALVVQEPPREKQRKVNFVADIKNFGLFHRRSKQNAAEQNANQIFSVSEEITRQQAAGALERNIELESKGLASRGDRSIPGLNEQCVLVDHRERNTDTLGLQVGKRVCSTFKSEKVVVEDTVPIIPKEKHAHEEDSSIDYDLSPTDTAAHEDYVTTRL
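Test system – stable TRPC4beta/mu-opioid receptor HEK293 cells · Probe or stimulus – DAMGO, a submaximal dose followed by a maximal one · Dosing – one concentration per compound · Signal – Fluo4 calcium fluorescence by kinetic imaging, 5 s 1 Hz baseline · Evaluation – per-well B score of integrated baseline-normalized Fluo4 ratio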
TRPC4 potent – allosteric potentiators of mouse TRPC4 channel. 0.42% of 310,000 active. AID 2227. B-score at 10 µM. HEK293 TRPC4beta/mu-opioid, DAMGO EC20, Fluo-4 Ca2+ flux; hits give high values;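 active = B-score of calcium response area above 5 SD of library B-scores, with initial fluorescence ratio within 5 SD of library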
Pemphigus Ab inh – inhibitors of pemphigus antibody binding to human desmoglein-3. P32926. DSG3-coupled beads, scFv-anti-DSG3-GFP binding, flow cytometry; hits give low values. binding (percent of control), % at 10 µM. 0.48% of 310,000 active. AID 588358;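 active = binding more than 3 SD below its plate's average and above zero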;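 note: hits lower antibody fragment binding to DSG3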
TRPC4 agonist – opens the mouse TRPC4 cation channel | 0.49% of 310,000 active | B-score at 10 µM | Q9QUQ5 | AID 2237 | HEK293 TRPC4beta/mu-opioid, Fluo4 calcium fluorescence; hits give high values;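 active = B-score above 5 SD of library B-scores, and initial fluorescence ratio not above library mean plus 5 SD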;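 note: positive B-score marks a calcium rise read as TRPC4 activation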
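System: HEK293 cells stably co-expressing mouse TRPC4beta and mu-opioid receptor; Schedule: Fluo4 dye loading 45 min at room temperature, 110 s recording; Detection: Fluo4 fluorescence, kinetic; Evaluation: B-scored integrated calcium fluorescence ratio; Controls: buffer (low) and maximal DAMGO (high).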
TRPC6 act – activates the mouse TRPC6 cation channel; Q61143; HEK293-TRPC6 membrane potential dye fluorescence; hits give high values; B-score at 10 µM; 0.13% of 310,000 active; AID 2550;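 active = B-score of the integrated fluorescence ratio above library mean plus 3 SD, and starting fluorescence ratio within library mean plus 5 SD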;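 note: higher score means more depolarization so channel activation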
TRPC6 inhibitor – blocks the mouse TRPC6 cation channel; HEK293-TRPC6, membrane potential dye, ACh-evoked depolarization; hits give low values; B-score at 10 µM; 1.1% of 310,000 active;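 active = B-score under library mean minus 3 SD, initial fluorescence not abnormally high, positive integrated signal ratio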;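 note: B-score derived from integrated fluorescence ratio over the kinetic read; more negative B-score means stronger inhibition of depolarization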
Large screens that a line does not name were inactive. Compounds with a hit are over-represented: about 2.5% of the library has one in this group of screens.

COC(=O)c1cccc(-n2sc3ccccc3c2=O)c1	Pemphigus Ab inh 38 (no result: TRPC4 inh, TRPC4 potent, TRPC4 agonist, TRPC6 act, TRPC6 inhibitor)
O=C(Nc1nccs1)c1ccc(N2C(=O)[C@@H]3[C@H](C2=O)[C@H]2C=C[C@@H]3C2)cc1	Pemphigus Ab inh 69
O=c1cc2c(=O)oc3cc(O)c(O)oc3c2c(O)c1O	Pemphigus Ab inh inconclusive
CCOc1ccc(S(=O)(=O)Nc2cccc(C(=O)NCC(c3ccco3)N(C)C)c2)cc1 (configuration not stated)	none
CNCc1ccccc1Sc1cccc2ccccc12	TRPC4 inh -6, TRPC4 agonist 46
Cc1ccc(-c2cc(C(=O)N3CCC(C)CC3)c3ccccc3n2)cc1	TRPC4 potent 12
COc1ccccc1N1CCN(Cc2cc(=O)c(OCC(=O)Nc3ccccc3)co2)CC1	none
CCOC(=O)C1(CCOc2ccccc2)CCN(CC(O)CO)CC1 (configuration not stated)	Pemphigus Ab inh 90
O=C(NNC(=S)NC(=O)c1ccccc1[N+](=O)[O-])c1ccccc1Cl	none
Cc1ccc(NP(=O)(c2ccc(N(C)C)cc2NC(=O)c2cccs2)N2CCOCC2)cc1 (configuration not stated)	none
CC(=O)N1c2ccccc2C(C)(c2ccccc2)CC1(C)C (configuration not stated)	TRPC4 inh -6
CCSc1nc(N)c2c3c(sc2n1)CN(C)CC3	TRPC6 inhibitor -5.3 (no result: Pemphigus Ab inh)
Cn1c(/N=C/c2ccccc2[N+](=O)[O-])nc2ccccc21	TRPC4 potent 15
CC(OC(=O)c1ccc(O)cc1)C(=O)Nc1nc(-c2ccccc2)cs1 (configuration not stated)	none (no result: TRPC4 inh, TRPC4 potent, TRPC4 agonist, TRPC6 act, TRPC6 inhibitor)
O=C(Cn1cnc2ccccc2c1=O)c1ccc(OC(F)F)cc1	Pemphigus Ab inh 39
CC1CCN(C(=O)CCNS(=O)(=O)c2ccc3c(c2)oc(=O)n3C)CC1	none
CSc1nc(NCc2ccco2)c2c3c(sc2n1)CN(C)CC3	TRPC4 agonist 64 (no result: TRPC4 inh, Pemphigus Ab inh)
CC(C)(C)NCC(O)c1cc(O)cc(O)c1 (configuration not stated)	Pemphigus Ab inh 45
COc1ccc(N(CC(=O)NCc2cccs2)S(=O)(=O)c2cccc(C)c2)cc1	none (no result: TRPC4 inh, TRPC4 potent, TRPC4 agonist, TRPC6 act, TRPC6 inhibitor)
COc1cccc(CN2CC(C(=O)NC3CCCCCC3)CCC2=O)c1 (configuration not stated)	none
Cc1[nH]c2ccccc2c1C(=O)CSc1ccc(Cl)cc1	none
Cc1cc(C)c(C)c(S(=O)(=O)N2CCN(CC(=O)Nc3sccc3C#N)CC2)c1C	none
NC(=O)c1ccccc1NC(=O)c1ccccc1Cl	none
CCN1/C(=C/C=C/C=C/c2sc3ccccc3[n+]2CC)Sc2ccccc21	none (no result: Pemphigus Ab inh)
COc1cccc(OCc2cc(C(=O)N(C)Cc3nc4ccccc4[nH]3)no2)c1	none
COc1ccc(CCN(C)C(=O)c2cc(S(=O)(=O)N3CCCCC3)ccc2Cl)cc1OC	TRPC4 inh -7
CC1C(=O)N2CCCc3cc(NC(=O)COc4ccc(Cl)cc4)cc1c32 (configuration not stated)	none
COc1ccccc1N1CCN(C(=O)c2ccc3c(c2)NC(=O)C(CSCc2ccccc2C)N3)CC1 (configuration not stated)	TRPC6 inhibitor -8.8 (no result: Pemphigus Ab inh)
COc1cccc(Oc2nc(-c3ccncc3)nc3ccccc23)c1	none
Cc1ccc2c(c1)C1CN(C)CCC1N2C(=S)NC(=O)c1ccc(Br)cc1 (configuration not stated)	TRPC4 potent 17
CC(CC(=O)Nc1cccc(S(=O)(=O)N2CCCCC2)c1)c1ccccc1 (configuration not stated)	none (no result: TRPC4 inh, TRPC4 potent, TRPC4 agonist, TRPC6 act, TRPC6 inhibitor)
COC(=O)Cn1c2ccc(Cl)cc2c2nc(C)sc21	none
CC(C)(C)c1ccc(C(=O)N2CCN(CCNC(=O)C(=O)NCc3ccc(Cl)cc3)CC2)cc1	Pemphigus Ab inh 96
CC1CC(C)CN(CCC(=O)Nc2cccc(Cl)c2)C1 (configuration not stated)	TRPC4 agonist 60 (no result: Pemphigus Ab inh)
Cc1cc(OCc2nc(-c3ccncc3)no2)cc(C)c1Cl	none
COCCCn1c(=N)c(C(=O)NCC2CCCO2)cc2c(=O)n3ccccc3nc21 (configuration not stated)	none (no result: Pemphigus Ab inh)
CCC(C)(C(=O)NC1CCCCC1)N(Cc1cccs1)C(=O)c1ccccn1 (configuration not stated)	TRPC4 inh -7, TRPC4 agonist 46
O=C(Cn1nc(CNc2ccc(Br)cc2)[n+]2c1CCCCC2)c1ccc([N+](=O)[O-])cc1	none
CC1CC(C)CN(CCCNC(=O)Cn2cccc2C(=O)c2ccccc2)C1 (configuration not stated)	TRPC4 agonist 105
CCC1CCCCN1Cc1nc2c(c(=O)n(C)c(=O)n2C)n1Cc1ccccc1 (configuration not stated)	TRPC4 inh -6
Cc1ccc([C@@H]2CC(=O)[C@@H]3CN(S(=O)(=O)c4ccc(C)cc4)[C@H](c4ccccc4)C[C@@H]3N2S(=O)(=O)c2ccc(Cl)cc2)cc1	none (no result: TRPC4 inh, TRPC4 potent, TRPC4 agonist, TRPC6 act, TRPC6 inhibitor)
N#Cc1c(N)sc2c1CCCCCC2	TRPC4 inh -7
Cc1nn(-c2ccccc2)c(Cl)c1CN(C(=O)CCl)c1ccc(Cl)cc1	TRPC4 inh -7
O=C(CSc1nc2[nH]ncc2c(=O)n1-c1ccccc1Br)NCc1ccccc1Cl	TRPC4 inh -6
CC(=O)Nc1ccc(/C=N\NC(=O)CNS(=O)(=O)c2ccc([N+](=O)[O-])cc2)cc1	none
CSc1nc(C(=O)N2CCc3c([nH]c4ccccc34)C2c2ccccn2)cs1 (configuration not stated)	none
CCOc1ccc(C(=O)OC2CCCN(C)C2)cc1 (configuration not stated)	none
COC(=O)c1ccccc1NC(=O)CSc1nc2ccsc2c(=O)n1Cc1ccc(C(=O)O)cc1	none (no result: TRPC4 inh, TRPC4 potent, TRPC4 agonist, TRPC6 act, TRPC6 inhibitor)
Cc1cccc(C)c1OCCCN1CCCC1	TRPC4 potent 14
NCCNc1ccc([N+](=O)[O-])c(NC2CC2)c1	TRPC4 potent 16
Nc1cc(Cl)ccc1C(=O)OCC(=O)NCC1CCCO1 (configuration not stated)	none (no result: TRPC4 inh, TRPC4 potent, TRPC4 agonist, TRPC6 act, TRPC6 inhibitor)
Cc1ccc(Nc2nc3ccccc3[nH]2)nc1	TRPC4 agonist 108
CCOc1cc(CN2CCCCC2)ccc1OC	none
O=C(CSc1nc2nn(-c3ccccc3)c(=O)c-2c2n1CCCCC2)Nc1ccc(F)c(F)c1	Pemphigus Ab inh -12 (no result: TRPC4 inh, TRPC4 potent, TRPC4 agonist, TRPC6 act, TRPC6 inhibitor)
CCOc1cc(/C=C2/C(=O)ON=C2C)cc(Br)c1O	none
CCCN1CCN(CCCNC(=O)C(CC)n2nc(C)n3c(cc4occc43)c2=O)CC1 (configuration not stated)	none
COc1ccc2nc(NC(=O)CSc3nnnn3C)sc2c1	Pemphigus Ab inh -8.1
O=C(Oc1ccc(OC(=O)N2CCCCC2)cc1)c1ccccc1	Pemphigus Ab inh 68
CC1CCCCN1CCCNC(=O)c1nn(C)c2c1CSc1ccccc1-2 (configuration not stated)	TRPC4 inh -7
Cc1ccc(OCC(=O)NNC(=O)c2ccccc2OCc2c(C)noc2C)cc1	none
Cc1ccccc1NC(=S)N(Cc1cccnc1)Cc1ccccc1Cl	none
CN(C)CCCNc1ncnc2c1cnn2Cc1ccccc1Cl	TRPC4 potent 18
O=C1/C(=C/c2ccccc2Cl)SC(=S)N1CCCC(=O)N(CCO)c1ccccc1	TRPC4 inh -6
